B1: tRNA (parent)
chain: GUUCCGUUGGCGUAAUGGUAACGCGUCUCCCUCCUAAGGAGAAGACUGCGGGUUCGAGUCCCGUACGGAACG

This sample holds only a part of the variants without activity.

The series covers variants of B1. Description: yeast fitness relative to wild type (ratio to wild type); higher = fitter; tRNA-Arg(CCU), competitive growth, 37 C, YPD. In outline: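 Changes in genotype frequencies gave Darwinian fitness relative to wild type. Frequencies were read by 100-nucleotide paired-end sequencing of gene amplicons before and after pooled Saccharomyces cerevisiae strains, carrying tRNA-Arg(CCU) gene variants at the native locus, were competed in YPD at 37°C for 24 hours in six replicates. A genotype was kept only with ≥ 100 starting reads, and estimates < 0.5 were set to 0.5.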
With C22A C60A C61G, the yeast fitness came to 0.565. Under U2C G6A C31U C49U stands 0.641.

In the case of C27A U59C, the yeast fitness is 0.883.

Regarding A15U A21C C24G C29U A42C U59G G67C, the yeast fitness is at most 0.5.

C27G G39A C66G: the yeast fitness worked out at 0.655. In the case of C22U G68C, the yeast fitness was determined as 0.717.

For the variant C5G U7G C33A A70U, the yeast fitness amounted to 0.57. Under U26C U35C A37U stands at most 0.5; under U47C C49A A65G, at most 0.5. As to C24U G56A, the yeast fitness is 0.998. Under A14C G51C U59G stands at most 0.5; under A15C G67A, 0.698; under G17A A42C A70C, 0.688. On to C11G A45C, for which the yeast fitness is 0.59. As to C5A A65G, the yeast fitness came to 0.978. As for A21C C31A C33G A45G G48A, the yeast fitness turned out to be 0.579. Regarding C24G C27A A45C C62G C66U, the yeast fitness is at most 0.5. Consider C46U C61U G67A, for which the yeast fitness stood at 0.535. Under C11A A21G C31G A36U A65U stands at most 0.5; under A14U A20U C49U, at most 0.5; under C24A C29U G67U, 0.591. To A15U G18C G23C C24G belongs at most 0.5; to A21G C33G C34G U47A G50A, at most 0.5. Under G18A C49U U54C stands 0.539.

With C29G C60A G67A, the yeast fitness was at most 0.5.

Regarding C5A G52C, the yeast fitness came to 0.567.

Turning to G10A C46A, the yeast fitness was 0.677. Under G9A G25C C30U A57G stands 0.526; under C11A U59C A69U, 0.573; under A20U A21G, 0.947.

Regarding C11U C31A A37G, the yeast fitness is at most 0.5.

Regarding C27G G68C, the yeast fitness worked out at 0.65. Under U19A C24A C31G C62U G68C stands 0.535; under G6C C34G A69C, at most 0.5; under U2G U13C A21G U35A C55U A70G, at most 0.5.

For U2G U35G A45G C49G U59C C60U A69C, the yeast fitness stood at 0.618. Under A20C G44A stands 0.778.

Regarding C22U G23C C55U C60G, the yeast fitness was 0.54. Under C4U G52C C61A stands 0.581. Under C24G G25A stands 0.852; under U3A C24A C34U U54G, at most 0.5.

In the case of G10A C27G C55A C61A, the yeast fitness is at most 0.5.

Regarding G38A C55U, the yeast fitness worked out at 0.849.

As for C11U A20U C24U C29A, the yeast fitness was at most 0.5.

For U47G C62G G68A, the yeast fitness was 0.525. For C5U C30G, the yeast fitness is 0.676. As for U19C C55U C61A, the yeast fitness is at most 0.5. To C30G A36G A57U A65U C66U belongs at most 0.5; to C34A U59G, 0.745.

On to G56U A65G, for which the yeast fitness is 0.615.

As to C24A G25C U47A, the yeast fitness was at most 0.5. Under A14G G18C A21U C29G G67A stands at most 0.5; under C5A C11G A21U A65C, at most 0.5; under U16C C31G G39A A57U, 0.692. To U7A A20U belongs 0.776. Turning to U13A A45U, the yeast fitness came to 1. Under U13C C24G C30A U47C stands at most 0.5; under A14G C24U C55A G63C, at most 0.5; under U2A G38C A40C C49U, 0.527.

Regarding C22U C31A, the yeast fitness was 0.762.

Consider G10A A42C A43C, for which the yeast fitness amounted to 0.612.

As for C4G U47G U59A C66A, the yeast fitness was at most 0.5. Under G52A C61U G68A stands 0.561; under C22G C27U A43G, 0.623; under G12A C33U A36C C55G, at most 0.5. Under U16A G25A C49A stands at most 0.5; under A20G A36U, 0.644. To U53C G68C belongs 0.846; to A15C U19C A21G C34U, at most 0.5; to U16G A45G, 1. As for A15U U47A A57U, the yeast fitness is 0.719. Under A42C U47C G63A stands 0.692; under G12A A15U C24U G44C G52C, at most 0.5. To U8C G48C G63C A70C belongs at most 0.5; to C27G G52A G63A, 0.533. Under G10C G63A C66U stands at most 0.5. For U13C A37G C49G C55U G56C G68A, the yeast fitness was at most 0.5. To G50A U53A C61U belongs 0.532; to A15C C46U U64C A70G, at most 0.5. To A36U A42C C61G belongs at most 0.5; to C49U A65U, 0.91; to A15G A20C U54A, at most 0.5. To C31U A42U A43U C60U A69U belongs 0.51; to U32G G41C, 0.597. Regarding G23C C49A U59C G67A A69G, the yeast fitness is at most 0.5. With C29U C46G G51A, the yeast fitness was 0.543. With C5U G44C A45U, the yeast fitness amounted to 0.657.

Take G10U G17A C24A: the yeast fitness is 0.643. Under G50C C62G C66U stands 0.968; under U2C C55A, 0.7; under C11U A57U A65U, 0.653. Under G12C U59C A69C stands 0.665; under A21U U53A C66U, at most 0.5. Under A14U G25A A42G C66G stands 0.767; under A15U C29A C34U C55A, 0.519. On to C24U C31A, for which the yeast fitness came out at 0.786. To C11G C49U G50A C61U belongs at most 0.5. To G9A C30G U32C A40G G50C A57U belongs at most 0.5.

Regarding G6A U26A C33A G51C C62U, the yeast fitness came to 0.591.

In the case of U13A G18C A36G G41C C55U, the yeast fitness amounted to 0.55.

Turning to C4A G10A, the yeast fitness was determined as 0.819. Under U2A G38C G44C A69U stands at most 0.5; under U16G G39C A42U U54C C55G U64A, at most 0.5.

Take G58C C62U: the yeast fitness was 0.893. Under A20U C31A C33G G56A stands at most 0.5. Under C4U C46U C49G U59C stands at most 0.5; under U3A C22G C27G U59C C62U G68U, at most 0.5; under U2G C60U, 0.782.

On to C24G G25C A40C A42U U47A C61G C66G, for which the yeast fitness turned out to be 0.509.

With A15G G41C A43C G67A, the yeast fitness worked out at 0.535. To U3A G9A belongs 0.977; to U19A G41C A70U, at most 0.5.

Regarding A20G C46U G50C C61A, the yeast fitness came to 0.572. Under A20G C24A A45C stands at most 0.5; under A14C C27A C31A, 0.588. On to U2A U3C G18C A69U, for which the yeast fitness was at most 0.5.

For the variant U16G G17C A43U G52C, the yeast fitness was at most 0.5. Under G12A C24G U26G G39C C49G A65G stands at most 0.5. Consider G39C C46G A70U, for which the yeast fitness was determined as 0.603. Under A40U C60U stands 0.832. Under C11U U28A C62G stands at most 0.5. To C29A C46A C55A A57G belongs at most 0.5; to C11G G17C A40G, at most 0.5. In the case of C5U A14C G63A, the yeast fitness is at most 0.5.

Turning to C5U A15G U16A A20G U28A C30A C33A A36U, the yeast fitness was at most 0.5. To A40U G68A belongs 0.923.

With A21C C49A A70G, the yeast fitness was found to be 0.626. To A15C G17C C31A G44C A70G belongs at most 0.5; to U16G C62U, 0.853. To U2G C4A U16C belongs at most 0.5; to C11U C34G G50C, 0.576. Turning to A43C A70C, the yeast fitness was determined as 0.897. Take C29U G41A A42C G50C A70G: the yeast fitness is at most 0.5. To G6C A42C belongs 0.808; to U8C U28C C30G C31G A65C, at most 0.5; to U7C C46A G51A U53A C62A G68A, 0.579. To U19C U28C C46A A70C belongs 0.545; to U13G A20U A69U, 0.708; to A45U U54C U64A A69U, at most 0.5.

Consider C5G U47A G68A, for which the yeast fitness is at most 0.5. To U3G A37G belongs 0.724; to U8G U35A, at most 0.5; to G12A C24G A40C A43C C46U C62A, at most 0.5. Under U59A C66U stands 0.815. As to C5A A65C G68A, the yeast fitness turned out to be 0.628.

As to C5A G6C A15G A40G G67A, the yeast fitness is at most 0.5. Under G25A C31G A45U stands 0.612. Under A20G A36U C66A stands 0.529; under C24A C29U C61G, at most 0.5; under A15G G39C, 0.736.

Regarding C4U A21G U32A A40C C46A, the yeast fitness was 0.769.

As to C22G U53A G68C, the yeast fitness was at most 0.5. With A36G A37C A43G, the yeast fitness was found to be 0.63. Under C27A G50A A69U stands 0.566; under U13A C62G A69G, 0.571.

Turning to C11U C29G C33U G39U C60U A65U A69U, the yeast fitness is at most 0.5. To U16A C61A C66U A69C belongs 0.697. Consider C11A U13G G51A, for which the yeast fitness was at most 0.5. To C4G G44A A45C G63A belongs at most 0.5; to C5G G50C, 0.701. Under C5A U59C stands 0.807. To U7C G48C C61G A65U belongs at most 0.5. For U8A C29A U54C, the yeast fitness was at most 0.5. Turning to C5A A40G C46A, the yeast fitness turned out to be 0.773. To C27U C31A U64G belongs at most 0.5. G17A C60G C61G: the yeast fitness was at most 0.5. To U13A C30A C31U A43C belongs 0.942.

(Values after the RNAGym collection of RNA variant scans (doi:10.1126/science.aae0568).)
